From ChEMBL document CHEMBL3120087, “3D QSAR studies based in silico screening of 4,5,6-triphenyl-1,2,3,4-tetrahydropyrimidine analogs for anti-inflammatory activity” (2014) come the findings set out here.

The subject of assay [1] is Rattus norvegicus. In words: Antiinflammatory activity in rat assessed as reduction of paw edema. In kind it is functional. The method in brief: (§1)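 Albino rats of either sex (150–200 g), six per group, fasted 12 h with water only. […] Paw volume measured by plethysmometer immediately (initial) and then hourly to 4 h. Mean paw volume ± SEM reported with % inhibition of edema versus control.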

Assay [2] relates to Rattus norvegicus. In words: Antiinflammatory activity in albino rat assessed as inhibition of carrageenan-induced paw edema at 20 mg/kg, po administered 1 hr prior to carrageenan challenge measured after 2 hrs relative to vehicle-treated control. It counts as functional. Put shortly:
as §1

For assay [3], the system named is Rattus norvegicus. In words: Antiinflammatory activity in albino rat assessed as inhibition of carrageenan-induced paw edema at 20 mg/kg, po administered 1 hr prior to carrageenan challenge measured after 3 hrs relative to vehicle-treated control. It counts as functional. Put shortly:
as §1

Assay [4] relates to Rattus norvegicus. The assay is described as follows: Antiinflammatory activity in albino rat assessed as inhibition of carrageenan-induced paw edema at 20 mg/kg, po administered 1 hr prior to carrageenan challenge measured after 1 hr relative to vehicle-treated control. It counts as functional. The method in brief: as §1
The test system of assay [5] is Rattus norvegicus. In words: Antiinflammatory activity in albino rat assessed as inhibition of carrageenan-induced paw edema at 20 mg/kg, po administered 1 hr prior to carrageenan challenge measured after 4 hrs relative to vehicle-treated control. In kind it is functional. The method in brief:
as §1

Assay [6] relates to Rattus norvegicus. The assay is described as follows: Antiinflammatory activity in albino rat assessed as inhibition of carrageenan-induced paw edema at 20 mg/kg, po administered 1 hr prior to carrageenan challenge measured after 24 hrs relative to vehicle-treated control. It counts as functional.
In assay [7] the target is T1, Prostaglandin G/H synthase 1 (Ovis aries) (UniProt P05979).
T1 sequence (whole entry): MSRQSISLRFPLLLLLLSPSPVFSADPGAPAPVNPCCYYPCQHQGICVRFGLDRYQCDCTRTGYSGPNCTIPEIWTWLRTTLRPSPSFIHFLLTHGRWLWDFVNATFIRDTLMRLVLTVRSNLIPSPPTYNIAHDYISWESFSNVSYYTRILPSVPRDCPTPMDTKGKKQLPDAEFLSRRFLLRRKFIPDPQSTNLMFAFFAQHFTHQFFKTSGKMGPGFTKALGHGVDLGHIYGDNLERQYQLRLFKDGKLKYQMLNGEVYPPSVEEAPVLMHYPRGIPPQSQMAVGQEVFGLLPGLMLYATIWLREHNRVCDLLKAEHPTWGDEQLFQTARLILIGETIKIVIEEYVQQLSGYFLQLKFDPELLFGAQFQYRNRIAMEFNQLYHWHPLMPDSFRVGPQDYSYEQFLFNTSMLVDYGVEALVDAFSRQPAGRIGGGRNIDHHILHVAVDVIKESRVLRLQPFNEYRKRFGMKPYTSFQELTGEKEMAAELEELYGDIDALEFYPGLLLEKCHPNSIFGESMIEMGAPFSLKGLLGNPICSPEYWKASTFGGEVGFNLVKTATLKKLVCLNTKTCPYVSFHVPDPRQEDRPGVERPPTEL
The assay is described as follows: Inhibition of ovine COX1 using TMPD as substrate at 20 uM incubated for 5 mins prior to substrate addition measured after 5 mins by colorimetry. The method in brief: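 Colorimetric COX assay using peroxidase activity of ovine cyclooxygenase to oxidize TMPD. Assay mixture mixed and incubated at 25 °C for 5 min. Enzyme activity read as absorbance at 590 nm.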

Structures are written as SMILES.

On to `COc1ccc(C2NC(=N)NC(c3ccccc3)=C2CC(=O)O)cc1` (configuration not stated), for which the “log(activity)” value with Rattus norvegicus [1] turned out to be 0.82.

In the case of `Cc1ccc(C2=C(CC(=O)O)C(c3cccnc3)NC(=N)N2)cc1` (configuration not stated), the “log(activity)” value in the assay with Rattus norvegicus [1] is on record as 0.58.

Consider `O=C(O)CC1=C(c2ccccc2)N=C(S)NC1c1ccc(Cl)cc1` (configuration not stated), for which, in the assay with Rattus norvegicus [1], the “log(activity)” value came out at 0.88.

Regarding `COc1ccc(C2NC(=O)NC(c3ccc(S(C)(=O)=O)cc3)=C2c2ccccc2)c(OC)c1` (configuration not stated), the inhibition in vivo at 20 mg/kg was found to be 28.1% in the assay with Rattus norvegicus [2], 39.1% in the assay on Rattus norvegicus [3] and 21.6% with Rattus norvegicus [4].

Consider `O=C(O)CC1=C(c2ccc(Cl)cc2)N=C(S)NC1c1ccc(Cl)cc1` (configuration not stated), for which the “log(activity)” value in the assay on Rattus norvegicus [1] was found to be 0.82.

For the compound `COc1ccc(C2NC(S)=NC(c3ccc(Cl)cc3)=C2CC(=O)O)cc1` (configuration not stated), the “log(activity)” value in the assay on Rattus norvegicus [1] was 1.02.

As to `CS(=O)(=O)c1ccc(C2=C(c3ccccc3)C(c3ccccc3)NC(=S)N2)cc1` (configuration not stated), the inhibition in vivo at 20 mg/kg with Rattus norvegicus [5] stood at 18.4%; in the assay with Rattus norvegicus [2] it was 30.9%; in the assay with Rattus norvegicus [3], 43.1%; with Rattus norvegicus [4] it was 46.9%.

Regarding `N=C1NC(c2ccccc2)=C(CC(=O)O)C(c2ccc(Cl)cc2)N1` (configuration not stated), the “log(activity)” value in the assay on Rattus norvegicus [1] is 0.64.

Regarding `O=C(O)CC1=C(c2ccccc2)N=C(S)NC1c1cccs1` (configuration not stated), the “log(activity)” value with Rattus norvegicus [1] is 0.64.

As for `N=C1NC(c2ccc(Cl)cc2)=C(CC(=O)O)C(c2ccc(Cl)cc2)N1` (configuration not stated), the “log(activity)” value in the assay with Rattus norvegicus [1] was 0.74.

For the compound `Cc1ccc(C2=C(CC(=O)O)C(c3ccccc3)NC(S)=N2)cc1` (configuration not stated), the “log(activity)” value with Rattus norvegicus [1] worked out at 0.82.

Regarding `O=C(O)CC1=C(c2ccc(Cl)cc2)N=C(S)NC1c1cccs1` (configuration not stated), in the assay with Rattus norvegicus [1], the “log(activity)” value was 0.54.

Regarding `Cc1ccc(C2=C(CC(=O)O)C(c3ccco3)NC(S)=N2)cc1` (configuration not stated), in the assay on Rattus norvegicus [1], the “log(activity)” value amounted to 0.31.

For the compound `N=C1NC(c2ccccc2)=C(CC(=O)O)C(c2cccs2)N1` (configuration not stated), the “log(activity)” value in the assay with Rattus norvegicus [1] is recorded as 0.51.

In the case of `Cc1ccc(C2=C(CC(=O)O)C(c3cccs3)NC(S)=N2)cc1` (configuration not stated), the “log(activity)” value with Rattus norvegicus [1] is on record as 0.28.

Turning to `O=C(O)CC1=C(c2ccc(Cl)cc2)N=C(S)NC1c1cccnc1` (configuration not stated), in the assay with Rattus norvegicus [1], the “log(activity)” value is 0.35.

Take `N=C1NC(c2ccc(Cl)cc2)=C(CC(=O)O)C(c2ccco2)N1` (configuration not stated): in the assay with Rattus norvegicus [1], the “log(activity)” value turned out to be 0.56.

Consider `N=C1NC(c2ccccc2)=C(CC(=O)O)C(c2cccnc2)N1` (configuration not stated), for which the “log(activity)” value in the assay on Rattus norvegicus [1] worked out at 0.3.

Take `N=C1NC(c2ccc(Cl)cc2)=C(CC(=O)O)C(c2cccs2)N1` (configuration not stated): in the assay with Rattus norvegicus [1], the “log(activity)” value is given as 0.64.

Regarding `O=C(O)CC1=C(c2ccccc2)N=C(S)NC1c1ccco1` (configuration not stated), the “log(activity)” value in the assay on Rattus norvegicus [1] came out at 0.57.

For the compound `Cc1ccc(C2=C(CC(=O)O)C(c3cccnc3)NC(S)=N2)cc1` (configuration not stated), in the assay on Rattus norvegicus [1], the “log(activity)” value stood at 0.11.

`COc1ccc(C2NC(S)=NC(c3ccccc3)=C2CC(=O)O)cc1` (configuration not stated): the “log(activity)” value in the assay on Rattus norvegicus [1] was 0.92.

As for `O=C(O)CC1=C(c2ccc(Cl)cc2)N=C(S)NC1c1ccco1` (configuration not stated), the “log(activity)” value in the assay on Rattus norvegicus [1] came to 0.24.

With `COc1ccc(OC)c(C2NC(=O)NC(c3ccc(Cl)cc3)=C2c2ccc(S(N)(=O)=O)cc2)c1` (configuration not stated), the inhibition in vivo at 20 mg/kg was 14.3% in the assay with Rattus norvegicus [5], 28.1% in the assay on Rattus norvegicus [2], 24.4% in the assay with Rattus norvegicus [3] and 18% in the assay on Rattus norvegicus [4].

For the compound `N=C1NC(c2ccc(Cl)cc2)=C(CC(=O)O)C(c2ccccc2)N1` (configuration not stated), the “log(activity)” value in the assay with Rattus norvegicus [1] amounted to 0.78.

Consider `COc1ccc(C2NC(=S)NC(c3ccc(S(C)(=O)=O)cc3)=C2c2ccccc2)c(OC)c1` (configuration not stated), for which the inhibition in vivo at 20 mg/kg in the assay on Rattus norvegicus [2] was determined as 26.7%; in the assay with Rattus norvegicus [3], 10.2%; with Rattus norvegicus [4] it was 15.3%.

Consider `N=C1NC(c2ccc(Cl)cc2)=C(CC(=O)O)C(c2cccnc2)N1` (configuration not stated), for which, in the assay on Rattus norvegicus [1], the “log(activity)” value was found to be 0.54.

Regarding `COc1ccc(C2NC(=N)NC(c3ccc(Cl)cc3)=C2c2ccc(S(C)(=O)=O)cc2)cc1` (configuration not stated), the inhibition in vivo at 20 mg/kg was 28.6% in the assay with Rattus norvegicus [5]; 15.6% with Rattus norvegicus [6]; 20.5% with Rattus norvegicus [2]; 43.6% in the assay on Rattus norvegicus [3]; 30.2% in the assay with Rattus norvegicus [4].

`O=C(O)CC1=C(c2ccccc2)N=C(S)NC1c1cccnc1` (configuration not stated): the “log(activity)” value with Rattus norvegicus [1] is reported as 0.46.

`COc1ccc(OC)c(C2NC(=O)NC(c3ccc(S(C)(=O)=O)cc3)=C2c2ccccc2)c1` (configuration not stated): the inhibition in vivo at 20 mg/kg in the assay with Rattus norvegicus [5] was 17.3%; in the assay with Rattus norvegicus [2], 19.1%; with Rattus norvegicus [3], 24.4%; with Rattus norvegicus [4], 35.6%.

Regarding `N=C1NC(c2ccccc2)=C(CC(=O)O)C(c2ccco2)N1` (configuration not stated), the “log(activity)” value in the assay with Rattus norvegicus [1] is 0.55.

With `CN(C)c1ccc(C2NC(=O)NC(c3ccc(Cl)cc3)=C2c2ccc(S(C)(=O)=O)cc2)cc1` (configuration not stated), the inhibition in vivo at 20 mg/kg in the assay with Rattus norvegicus [5] amounted to 16.1%; in the assay on Rattus norvegicus [2], 27.6%; with Rattus norvegicus [3], 28.9%; with Rattus norvegicus [4], 18%.

Take `Cc1ccc(C2=C(CC(=O)O)C(c3ccc(Cl)cc3)NC(=N)N2)cc1` (configuration not stated): the “log(activity)” value with Rattus norvegicus [1] was 0.68.

Take `COc1ccc(C2NC(=N)NC(c3ccc(Cl)cc3)=C2CC(=O)O)cc1` (configuration not stated): the “log(activity)” value in the assay with Rattus norvegicus [1] stood at 0.92.

Consider `Cc1ccc(-c2cc(C(F)(F)F)nn2-c2ccc(S(N)(=O)=O)cc2)cc1` [CELECOXIB], for which the inhibition in vivo at 20 mg/kg in the assay on Rattus norvegicus [5] is 17.9%; with Rattus norvegicus [6], 6.49%; in the assay on Rattus norvegicus [2], 41.9%; in the assay on Rattus norvegicus [3], 32.5%; in the assay with Rattus norvegicus [4], 48.2%.

For `COc1ccc(C2NC(S)=NC(c3ccc(C)cc3)=C2CC(=O)O)cc1` (configuration not stated), the “log(activity)” value in the assay with Rattus norvegicus [1] amounted to 0.96.

On to `Cc1ccc(C2=C(CC(=O)O)C(c3cccs3)NC(=N)N2)cc1` (configuration not stated), for which, in the assay with Rattus norvegicus [1], the “log(activity)” value was 0.64.

On to `COc1ccc(C2NC(=N)NC(c3ccc(S(C)(=O)=O)cc3)=C2c2ccccc2)cc1OC` (configuration not stated), for which the inhibition in vivo at 20 mg/kg came out at 11.3% in the assay with Rattus norvegicus [5]; 3.9% in the assay on Rattus norvegicus [6]; 18.6% in the assay with Rattus norvegicus [2]; 37.1% in the assay on Rattus norvegicus [3]; 24.8% in the assay with Rattus norvegicus [4].

In the case of `Cc1ccc(C2=C(CC(=O)O)C(c3ccccc3)NC(=N)N2)cc1` (configuration not stated), the “log(activity)” value in the assay on Rattus norvegicus [1] is 0.82.

For the compound `O=C(O)CC1=C(c2ccc(Cl)cc2)N=C(S)NC1c1ccccc1` (configuration not stated), the “log(activity)” value in the assay with Rattus norvegicus [1] came out at 0.65.

Take `COc1ccc(OC)c(C2NC(=N)NC(c3ccc(S(C)(=O)=O)cc3)=C2c2ccccc2)c1` (configuration not stated): the inhibition in vivo at 20 mg/kg was 10.7% with Rattus norvegicus [5], 24.3% with Rattus norvegicus [2], 20.3% in the assay on Rattus norvegicus [3] and 25.2% in the assay on Rattus norvegicus [4].

In the case of `O=C(O)CC1=C(c2ccccc2)N=C(S)NC1c1ccccc1` (configuration not stated), in the assay on Rattus norvegicus [1], the “log(activity)” value is recorded as 0.52.

`Cc1ccc(C2=C(CC(=O)O)C(c3ccco3)NC(=N)N2)cc1` (configuration not stated): the “log(activity)” value with Rattus norvegicus [1] was 0.54.

For `Cc1ccc(C2=C(CC(=O)O)C(c3ccc(Cl)cc3)NC(S)=N2)cc1` (configuration not stated), in the assay on Rattus norvegicus [1], the “log(activity)” value is 0.72.

On to `N=C1NC(c2ccccc2)=C(CC(=O)O)C(c2ccccc2)N1` (configuration not stated), for which, in the assay on Rattus norvegicus [1], the “log(activity)” value came out at 0.64.

On to `CN(C)c1ccc(C2NC(=O)NC(c3ccc(S(C)(=O)=O)cc3)=C2c2ccccc2)cc1` (configuration not stated), for which the inhibition in assay [7] amounted to 2.36%. The inhibition in vivo at 20 mg/kg in the assay on Rattus norvegicus [5] was 9.52%; in the assay on Rattus norvegicus [2], 41.4%; in the assay on Rattus norvegicus [3], 26.9%; in the assay on Rattus norvegicus [4] it was 46.9%.

For the compound `COc1ccc(C2NC(=N)NC(c3ccc(C)cc3)=C2CC(=O)O)cc1` (configuration not stated), in the assay with Rattus norvegicus [1], the “log(activity)” value was determined as 0.88.
